# Tests used:
# [1] = tested on: prostate-specific antigen levels; conditions: small percentage of prostate cancer patients; cited from earlier work
# [2] = tested on: recurrent metastatic liposarcoma; conditions: patients with recurrent metastatic liposarcoma; cited from earlier work
# [3] = Pharmacokinetics: plasma R-150033 by LC-MS/MS after oral efatutazone; assay type: in vivo, human; conditions: 0.10 to 1.15 mg twice daily; single and multiple doses
# Procedure, shortened: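 Adults with advanced solid malignancies took oral doses twice daily in 21-day cycles, in cohorts of 3 to 6 at 0.10–1.15 mg. Plasma was sampled at baseline and 0.5, 1, 2, 3, 4, 6 and 8–10 h after the first dose on day 1 of cycles 1 and 2. Active metabolite R-150033 was measured by validated LC-MS/MS. AUC, Cmax and Tmax were derived; accumulation was AUC0-tau/AUC0–12, and steady state was judged from trough levels.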
smiles,measurement,setting,value
CN(CCOc1ccc(CC2SC(=O)NC2=O)cc1)c1ccccn1 (stereo not drawn) [rosiglitazone],Effect on prostate-specific antigen levels,[1],either decreased or prolonged the stabilization of prostate-specific antigen levels
CCc1ccc(CCOc2ccc(CC3SC(=O)NC3=O)cc2)nc1 (stereo not drawn) [pioglitazone],Disease stabilization,[2],prolonged disease stabilization
Cc1cc(Oc2ccc3nc(COc4ccc(CC5SC(=O)NC5=O)cc4)n(C)c3c2)cc(C)c1N (stereo not drawn) [R-150033],Dose proportionality of exposure (AUC and Cmax),[3],dose proportional

# — PMC3726261 (Cancer, 2012)
